Data set [1] concerns the target Transient receptor potential cation channel subfamily A member 1 (Homo sapiens, UniProt O75762). The experiment in a line: Antagonist activity at human TRPA1 expressed in HEK293-TREx cells assessed as change in calcium level by Fluo-4NW assay. In kind it is cell-based. Summed up:
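Human receptor; values are means of at least 2 experiments, with replicate error within 20% of value.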

Data set [2] has as its system Plasma. Description: Fraction unbound in human plasma at 10 uM by equilibrium dialysis method. In kind it is ADME, cell-free. Summed up: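 Test compound at 10 μM in human plasma. Binding is measured by equilibrium dialysis.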
(Equilibrium dialysis compares concentrations on both sides of a semipermeable membrane.)

Data set [3] can be described thus: Apparent permeability from apical to basolateral across human Caco2 cells at pH 7.4 at 10 uM by Transwell assay. In kind it is ADME, cell-based. To be noted: Caco-2, pH 7.4. The method in brief:
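Caco-2 monolayer in a Transwell format. Compound at 10 μM is applied apically and apical-to-basolateral apparent permeability is measured at pH 7.4.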
For orientation: Passage across Caco-2 layers is used to estimate intestinal permeability.

Data set [4] can be described thus: Thermodynamic solubility of the compound in buffer at pH 7.4 by HPLC/UV detection method. In kind it is physicochemical. As to conditions: read-out: Therm_solubility. Summed up:
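Thermodynamic solubility in pH 7.4 buffer. Dissolved compound is quantified by HPLC with UV detection.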

A short description of data set [5]: Intrinsic clearance in human liver microsomes at 1 uM in presence of NADPH. It counts as ADME. To be noted: read-out: CLH. The method in brief: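 Incubated with human liver microsomes at 1 mg/mL protein plus NADPH. Test compound at 1 μM.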
On the technique in general: Liver microsomes are vesicles of endoplasmic reticulum, rich in cytochrome P450 enzymes.

Data set [6] deals with T1, Cytochrome P450 1A2 (Homo sapiens, UniProt P05177).
T1 sequence (P05177 whole entry): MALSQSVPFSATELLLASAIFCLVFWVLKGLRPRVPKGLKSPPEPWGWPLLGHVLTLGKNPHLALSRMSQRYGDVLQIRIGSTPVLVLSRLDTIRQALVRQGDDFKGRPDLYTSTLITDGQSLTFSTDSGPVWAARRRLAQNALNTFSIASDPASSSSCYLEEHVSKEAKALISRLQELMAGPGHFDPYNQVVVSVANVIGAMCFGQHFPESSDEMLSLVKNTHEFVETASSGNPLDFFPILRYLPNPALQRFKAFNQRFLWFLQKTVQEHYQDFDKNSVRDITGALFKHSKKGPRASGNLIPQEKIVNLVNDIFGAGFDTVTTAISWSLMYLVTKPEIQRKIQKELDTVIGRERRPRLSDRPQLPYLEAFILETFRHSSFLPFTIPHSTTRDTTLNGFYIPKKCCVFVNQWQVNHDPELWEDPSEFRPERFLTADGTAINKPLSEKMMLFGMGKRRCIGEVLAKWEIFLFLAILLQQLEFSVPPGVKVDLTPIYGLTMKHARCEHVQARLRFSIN
Description: Competitive inhibition of CYP1A2 in human liver microsomes by LC-MS/MS analysis. It counts as ADME. Summed up: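 Competitive inhibition screen in human liver microsomes using standard probe substrates. Metabolites are detected by LC-MS/MS. The panel also covered 2C9, 2C19, 2D6 and 3A4.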

Data set [7] addresses CYP2D6 (Homo sapiens, UniProt P10635). The experiment in a line: Time-dependent inhibition of CYP2D6 in human liver microsomes at 10 uM by LC-MS/MS analysis. It counts as ADME. The method in brief: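 IC50-shift screen for time-dependent inhibition in human liver microsomes with test compound at 10 μM. The panel also covered 1A2, 2C9 and 3A4.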

The results in this text go back to ChEMBL document CHEMBL3352245, “Discovery of a series of aryl-N-(3-(alkylamino)-5-(trifluoromethyl)phenyl)benzamides as TRPA1 antagonists” (Bioorg Med Chem Lett, 2014).

Values after ≈ are worked out from the molar mass of the structure shown.

Chain of Transient receptor potential cation channel subfamily A member 1 (O75762 whole entry): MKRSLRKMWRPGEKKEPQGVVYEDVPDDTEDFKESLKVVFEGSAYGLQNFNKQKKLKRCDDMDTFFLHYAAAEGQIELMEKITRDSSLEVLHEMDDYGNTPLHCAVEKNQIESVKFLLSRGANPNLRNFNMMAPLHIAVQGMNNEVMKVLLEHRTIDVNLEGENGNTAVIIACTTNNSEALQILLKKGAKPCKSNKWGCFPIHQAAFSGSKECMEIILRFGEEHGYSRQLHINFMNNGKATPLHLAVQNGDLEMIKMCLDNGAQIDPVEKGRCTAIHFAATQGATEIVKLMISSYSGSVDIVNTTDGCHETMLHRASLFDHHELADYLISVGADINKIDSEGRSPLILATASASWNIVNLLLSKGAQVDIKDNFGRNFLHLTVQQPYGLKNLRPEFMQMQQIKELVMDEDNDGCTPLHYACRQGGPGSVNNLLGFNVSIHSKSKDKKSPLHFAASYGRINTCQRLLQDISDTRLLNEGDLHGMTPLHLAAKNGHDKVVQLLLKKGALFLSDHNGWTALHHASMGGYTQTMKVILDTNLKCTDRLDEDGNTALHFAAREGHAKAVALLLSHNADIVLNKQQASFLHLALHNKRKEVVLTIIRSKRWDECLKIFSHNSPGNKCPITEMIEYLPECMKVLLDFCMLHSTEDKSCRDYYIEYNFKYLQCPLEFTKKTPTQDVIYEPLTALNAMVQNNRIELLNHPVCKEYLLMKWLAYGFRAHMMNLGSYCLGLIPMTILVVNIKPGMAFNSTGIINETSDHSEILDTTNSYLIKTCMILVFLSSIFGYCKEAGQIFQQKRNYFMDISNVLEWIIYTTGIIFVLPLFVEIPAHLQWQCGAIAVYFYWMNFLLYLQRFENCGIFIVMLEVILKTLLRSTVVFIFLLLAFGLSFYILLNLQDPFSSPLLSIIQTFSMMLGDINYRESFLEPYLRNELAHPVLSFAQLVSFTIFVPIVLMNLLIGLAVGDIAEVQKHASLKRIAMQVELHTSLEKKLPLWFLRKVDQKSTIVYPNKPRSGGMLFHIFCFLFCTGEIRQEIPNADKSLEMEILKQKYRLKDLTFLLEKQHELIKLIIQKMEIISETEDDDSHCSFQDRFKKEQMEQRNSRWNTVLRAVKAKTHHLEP
Chain of CYP2D6 (P10635 whole entry): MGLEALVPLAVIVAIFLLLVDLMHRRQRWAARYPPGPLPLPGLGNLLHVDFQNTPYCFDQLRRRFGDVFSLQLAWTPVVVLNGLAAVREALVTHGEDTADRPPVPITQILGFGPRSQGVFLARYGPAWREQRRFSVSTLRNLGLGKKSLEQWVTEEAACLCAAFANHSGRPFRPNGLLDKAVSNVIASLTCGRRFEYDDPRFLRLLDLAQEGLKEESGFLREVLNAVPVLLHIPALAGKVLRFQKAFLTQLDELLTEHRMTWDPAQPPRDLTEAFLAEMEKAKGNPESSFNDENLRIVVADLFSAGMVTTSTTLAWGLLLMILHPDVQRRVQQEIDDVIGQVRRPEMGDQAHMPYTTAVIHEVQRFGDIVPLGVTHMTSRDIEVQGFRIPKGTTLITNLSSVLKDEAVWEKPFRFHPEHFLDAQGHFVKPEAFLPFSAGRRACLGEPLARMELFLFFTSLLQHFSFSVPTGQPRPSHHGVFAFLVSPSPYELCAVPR

The term IC50 denotes the concentration at which inhibition is half-maximal. As to `CCCNc1cc(N)cc(C(F)(F)F)c1`, the IC50 in data set [1] is more than 32000 nM. By Papp A→B is commonly meant how fast a substance crosses the layer from the apical side. `CC(C)Nc1cc(NC(=O)c2c(F)cccc2F)cc(C(F)(F)F)c1`: in data set [1], the IC50 worked out at 91 nM. In data set [2], this compound gave a Fu of less than 1%. Further, the Papp A→B at 10 µM in data set [3] was determined as 6.9 ×10⁻⁶ cm/s. Moreover, the solubility thermodynamic in data set [4] was 1 µM (≈ 0.358 µg/mL). For the same compound, the microsomal CLint at 1 µM in data set [5] stood at 73 µL/min/mg. For `O=C(Nc1cc(NCc2ccccc2)cc(C(F)(F)F)c1)c1cccs1`, the IC50 in data set [1] worked out at 2900 nM. Same read-out and setting: to `O=C(Nc1cc(NCCc2ccccc2)cc(C(F)(F)F)c1)c1cccs1` belongs 3900 nM.

As to `CC(C)CNc1cc(NC(=O)c2cccs2)cc(C(F)(F)F)c1`, the half-maximal inhibitory concentration (IC50) in data set [1] was determined as 790 nM.

For the compound `CCCNc1cc(NC(=O)c2cccnc2)cc(C(F)(F)F)c1`, the IC50 in data set [1] amounted to 940 nM. Consider `CCCNc1cc(NC(=O)c2ccc(F)c(F)c2)cc(C(F)(F)F)c1`, for which the IC50 in data set [1] was determined as 1200 nM. Consider `O=C(Nc1cc(NCc2cccs2)cc(C(F)(F)F)c1)c1cccs1`, for which the IC50 in data set [1] is 2700 nM. Regarding `CC(C)Nc1cc(NC(=O)c2cccs2)cc(C(F)(F)F)c1`, in data set [1], the IC50 is 290 nM. Turning to `CCCOc1cc(NC(=O)c2c(F)cccc2F)cc(C(F)(F)F)c1`, the IC50 in data set [1] is more than 32000 nM. `CCNc1cc(NC(=O)c2c(F)cccc2F)cc(C(F)(F)F)c1`: the IC50 in data set [1] was determined as 74 nM. The Fu in data set [2] is less than 1%. The solubility thermodynamic in data set [4] was 5 µM (≈ 1.72 µg/mL). Further, the microsomal CLint at 1 µM in data set [5] turned out to be 115 µL/min/mg. Consider `CCCNc1cc(NC(=O)c2cccs2)cc(C(F)(F)F)c1`, for which the IC50 in data set [1] was determined as 390 nM.

Turning to `CCCNc1cc(NC(=O)c2ccncc2)cc(C(F)(F)F)c1`, in data set [1], the IC50 is 2600 nM. With `CC(C)C(C)Nc1cc(NC(=O)c2cccs2)cc(C(F)(F)F)c1` (stereo not given), the IC50 in data set [1] is 1300 nM. Regarding `COC(=O)Nc1cc(NC(=O)c2cccs2)cc(C(F)(F)F)c1`, in data set [1], the IC50 stood at 2300 nM. One may read the inhibition as the change of the read-out against control, counted positive when it falls. Low readings indicate a response near the control, high ones a response far below the control. `CCCNc1cc(NC(=O)c2ccccc2)cc(C(F)(F)F)c1`: the IC50 came to 200 nM in data set [1] and 140 nM in data set [6]. This compound showed a Fu in data set [2] of less than 1%. Also, the Papp A→B at 10 µM in data set [3] is 6.2 ×10⁻⁶ cm/s. In addition, the inhibition at 10 µM in data set [7] worked out at 35%. For the same compound, the solubility thermodynamic in data set [4] amounted to 8 µM (≈ 2.58 µg/mL). For the same compound, the microsomal CLint at 1 µM in data set [5] is 154 µL/min/mg. For `CCCNc1cc(NC(=O)c2ccc(F)cc2)cc(C(F)(F)F)c1`, the IC50 in data set [1] was determined as 1400 nM. On to `CCCNc1cc(NC(=O)c2ccccn2)cc(C(F)(F)F)c1`, for which the IC50 in data set [1] is more than 32000 nM. For the compound `CCCN(C)c1cc(NC(=O)c2c(F)cccc2F)cc(C(F)(F)F)c1`, the IC50 in data set [1] is more than 32000 nM. Regarding `CCCN(CCC)c1cc(NC(=O)c2cccs2)cc(C(F)(F)F)c1`, in data set [1], the IC50 was more than 32000 nM. Take `CCCNc1cc(C)cc(NC(=O)c2c(F)cccc2F)c1`: the IC50 in data set [1] came out at 1900 nM.

Turning to `CCCNc1cc(NC(=O)c2c(F)cccc2F)cc(C(F)(F)F)c1`, the figures for the IC50 in data set [1] and in data set [6] were 110 nM and 1500 nM, respectively. Further, the Fu in data set [2] was less than 1%. Besides, the Papp A→B at 10 µM in data set [3] was determined as 2.7 ×10⁻⁶ cm/s. In addition, the solubility thermodynamic in data set [4] amounted to 7 µM (≈ 2.51 µg/mL). The microsomal CLint at 1 µM in data set [5] was found to be 96 µL/min/mg.
